We go through 95 compounds from ChEMBL document CHEMBL4513216, “Probing the Open Global Health Chemical Diversity Library for Multistage-Active Starting Points for Next-Generation Antimalarials” (ACS Infect Dis, 2020).

The data set in a line: Toxicity liver stage against HepG2, at 10uM. Format: cell-based. To be noted: human, HepG2-A16-CD81EGFP cells; read-out: INHIBITION
Also on record: test concentration 10 uM, cell line HepG2-A16-CD81EGFP. In outline: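 Uninfected HepG2-A16-CD81EGFP cells, 3 × 10^3 per well, 1536-well, plated on prespotted compound at 10 μM final, parasite-free screening media added to match infected plates; puromycin 10 μM positive, DMSO 0.5% negative; run in parallel with 48 h PbLuc assay at 37 °C, 5% CO2; viability by CellTiter-Glo luminescence, normalized to controls.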
With `O=c1[nH]c(NCCCO)nc2c1C1(CCCC1)Cc1ccccc1-2`, the cytotoxicity at 10 µM came to 8.79%. To `Cc1nn(C(=O)c2cccnc2)c(C)c1C` belongs -8.62%. In the case of `Cc1ccc(OCc2occc2C(=O)O)cc1` it was -3.76%; in that of `CNC(=O)NC(=O)C(NCc1cccs1)c1ccccc1` (stereo not given), 6.75%; in that of `O=C(c1cc(Cl)c(Br)[nH]1)N1CCN(Cc2ccco2)CC1`, -55.7%. To `FC(F)(F)c1cccc(CN2CCOC[C@H](Oc3cccnc3)C2)c1` belongs 7.74%; to `CCN1Cc2cc3c(cc2NCCC1=O)OCO3`, -7.44%; to `COc1cc(NC(=O)C2CC(=O)N(c3cccc(Br)c3)C2)ncn1` (stereo not given), 33.4%.

On to `COCC(=O)N1CCC2(CCC2NS(=O)(=O)c2ccccc2)CC1` (stereo not given), for which the cytotoxicity at 10 µM worked out at 0.073%. In the case of `O=C(c1ccc[nH]1)N1C[C@H](OCc2ccccn2)[C@H]2COC[C@H]21` it was 0.238%. With `COc1ncc(C(=O)NCc2ccccc2)cn1`, the cytotoxicity at 10 µM was -3.99%. In the case of `Cc1ccc(CN2CC[C@H]3C[C@@H](c4nc(C5CC5)cs4)O[C@@H]3C2)o1` it was -4.29%; in that of `CCCN1CCN(C(=O)Cn2nc(C(F)(F)F)c(Br)c2C2CC2)CC1`, 2.2%; in that of `CCn1ncc(-c2cc(C(F)F)nc3sc(C(N)=O)c(N)c23)c1C`, 10.3%.

On to `Cc1c(Cl)cccc1NC(=O)N1CCN(Cc2ccccn2)CC1`, for which the cytotoxicity at 10 µM was -5.55%. In the case of `CCOC(=O)Cn1nnnc1-c1ccccc1`, the cytotoxicity at 10 µM turned out to be 0.363%. For the compound `CCOC(=O)CNC(=O)N1CCN(c2ncccn2)CC1`, the cytotoxicity at 10 µM came out at 10.6%. In the case of `OC1(Cn2ccc3ncccc32)CCN(Cc2cccs2)CC1` it was -9.65%; in that of `CCC(C)(C)NC(=O)C[S+]([O-])Cc1csc(C2CCCC2)n1` (stereo not given), -41.3%; in that of `O=C(CCn1cncn1)NCC1CCCC1`, -43.1%. For `Cn1cnnc1S(=O)(=O)Cc1cc(Cl)c2c(c1)OCCO2`, the cytotoxicity at 10 µM was -44.7%. In the case of `N#Cc1ncn(Cc2c(F)cccc2Cl)n1` it was -3.94%; in that of `N#CCCN(CC(=O)Nc1ccc(Br)cc1Cl)Cc1cccnc1`, 11%; in that of `COc1ccc(CNCc2c(C)nc3sc(C)cn23)c(OC)c1OC`, -1.99%. For the compound `CCOCCN1CCN(CCC(=O)N2CCCCC2)CC1`, the cytotoxicity at 10 µM is -7.71%. To `Cc1ccnc(C(NC(=O)c2sc(C)nc2C)C2CC2)n1` (stereo not given) belongs -11%; to `CN(Cc1ccc(N(C)C)cc1)C(=O)CS(=O)(=O)c1ccc(Cl)cc1`, 22.2%; to `CCOc1cc(CN(C)CCC#N)ccc1OC(F)F`, -5.81%. In the case of `COc1cccc(N2CCN(CCC(=O)NC3CCCCC3)CC2)c1`, the cytotoxicity at 10 µM is -5.64%. To `Cc1nc(C)n(CC2CN(CC(=O)Nc3ccncc3)CCO2)n1` (stereo not given) belongs -0.654%; to `CCOC(C)C(=O)Nc1ccc(Sc2nncn2C)c(Cl)c1` (stereo not given), -1.37%; to `c1ccc(-n2nnnc2NCc2ccc3c(c2)OCO3)cc1`, 29.5%. In the case of `Cc1[nH]ncc1C(C)NCc1ccc(F)cc1` (stereo not given) it was 3.28%; in that of `Cc1c(C(=O)N(CCN(C)C)Cc2ccccn2)oc2ccccc12`, 14.4%. In the case of `CS(=O)(=O)c1cccc(C(=O)NCc2nc3cc(F)ccc3[nH]2)c1` it was 12.2%; in that of `CCC(C)NC(=O)c1cccc(CNCc2csc(C(C)C)n2)c1` (stereo not given), 9.48%. As for `OC1CCN(Cc2ccc(CNc3ncc(Cl)cc3F)cc2)CC1`, the cytotoxicity at 10 µM worked out at 9.96%. With `Cc1csc(C2(NCc3nc(-c4ccco4)oc3C)CCCC2)n1`, the cytotoxicity at 10 µM worked out at 7.2%.

For `O=C(Cc1ccccc1F)NCC1CCN(CCN2CCOCC2)C1` (stereo not given), the cytotoxicity at 10 µM is -47%. As to `COc1ccc(-c2nnc(SC(C)C(=O)NCC(C)C)[nH]2)c(OC)c1` (stereo not given), the cytotoxicity at 10 µM was 83.5%.

On to `CN1CCC2(C=C(C(=O)N(C)C)c3ccccc32)CC1`, for which the cytotoxicity at 10 µM was -102%.

Take `Cc1csc([C@H]2C[C@@H]3CCN(Cc4cc(C)on4)C[C@H]3O2)n1`: the cytotoxicity at 10 µM was -99.4%. To `Cn1ccnc1CN1CCC2(COCCN(S(=O)(=O)C3CC3)C2)C1` (stereo not given) belongs 12.7%; to `CCC1=NC2(CCC(C(=O)Nc3ccc(C)nc3)CC2)C(=O)N1C` (stereo not given), 8.79%; to `CC(=O)N1CCc2nc(-c3ccc(F)cc3)nc(NC(C)C)c2CC1`, -114%. To `CC(C)N(C)Cc1cn2c(n1)CN(C(=O)c1ccc[nH]1)CC2` belongs -73.2%; to `Cc1nc(CN2C[C@@H](CN3CCOCC3)[C@@H](CO)C2)c2ccccn12`, 0.363%; to `CCN(CC)C1CCN(c2ncnc3c2CCN(C(=O)C2CC2)C3)C1` (stereo not given), 1.52%.

With `COc1ccc2cc(C3CN(C(=O)CN4CCCC4)CCO3)ccc2c1` (stereo not given), the cytotoxicity at 10 µM is -6.88%.

For the compound `COc1cc2ncn(Cc3ncc[nH]3)c(=O)c2cc1OC`, the cytotoxicity at 10 µM was 5.56%. To `CCCn1cc(-c2cc(-c3cc(CC)n[nH]3)c(C#N)c(N)n2)c(C)n1` belongs -6.7%; to `CN(Cc1ccccc1)CC1(O)CCCN(CCC2CCCCC2)C1=O` (stereo not given), -2.3%.

With `CCN1CC(NC(=O)Nc2nc(C)n(C(C)C)n2)CC1=O` (stereo not given), the cytotoxicity at 10 µM was -5.58%. In the case of `Cc1cc(N[C@H]2CCCN(Cc3ccccc3)C2)n2nc(C)cc2n1` it was 1.53%; in that of `C[C@@H]1CCC[C@H](C)N1CC(=O)N1CCc2[nH]c(-c3ccccc3)nc2C1`, 4.02%; in that of `Cc1ccccc1C(=O)NC[C@@H]1CCN(C(=O)c2cscn2)C[C@H]1O`, -52.2%. To `Cc1cnc(NC(=O)c2ccc(C3CCCN3CC(C)C)s2)s1` (stereo not given) belongs 9.45%; to `Cc1ccc(NC(=O)CNC(C)CN2CCCCC2)c(F)c1` (stereo not given), -51.6%; to `CSc1nnc(CC2CCN(C(=O)Cc3ccncc3)CC2)n1C`, -46.7%. To `CC(C)[C@@H]1CN(C(=O)C2(c3ccccc3)CCN(C)CC2)C[C@H]1C(=O)O` belongs 8.73%; to `Cc1ccc(C(=O)N2CCCC(Cn3cc(C(C)(C)N)nn3)C2)s1` (stereo not given), -19.1%; to `COCCCN1C(=O)CC[C@H]2CN(c3ccnc4ccccc34)CC[C@H]21`, -3.63%. As for `Cc1ccccc1N1CC(C)N(C(=O)CCn2cccn2)CC1=O` (stereo not given), the cytotoxicity at 10 µM was 10.1%. With `O=C(NCCN1CCOCC1)c1cc(COc2ccccc2F)[nH]n1`, the cytotoxicity at 10 µM was 13.1%. To `COc1ccc(C)cc1-n1cnnc1CC1CCNCC1` belongs -11.4%; to `CC(=O)NCCC1CCN(c2nc(C(C)(C)C)nc3c2cnn3C)CC1`, -0.891%; to `CCOc1cc(CNCc2cnc(C)cn2)c(Cl)cc1OC(C)C`, 4.86%. In the case of `CC/C=C(\C)CN1CCC(CNC(=O)c2c[nH]c(=O)c(Cl)c2)C1` (stereo not given) it was -13.2%. To `CCc1csc(CNC2CCN(Cc3ccccc3)C2)n1` (stereo not given) belongs 4.82%.

On to `CN(C(=O)c1cccc(NCc2cccs2)c1)C(C1CC1)C1CC1`, for which the cytotoxicity at 10 µM came out at 8.41%. For the compound `CCCN1CCC(NC(=O)c2csc(C)c2C)CC1`, the cytotoxicity at 10 µM was -137%. In the case of `O=C(O)CCn1ccc2c(nnc3c(-c4ccc(F)cc4)cnn32)c1=O` it was 4.01%; in that of `C[C@@H]1CN(C(=O)CCCN2CCOCC2)CC[C@@]1(O)C1CCC1`, -2.95%; in that of `O=C1NC2(CCN(C/C=C/c3ccccc3)CC2)CC1c1ccccc1` (stereo not given), -47.1%. To `Cc1cc2nc(C(C)C)cc(NCCNc3ncccc3C)n2n1` belongs 16.9%; to `CNc1cc(C(=O)N2CCCCC2CCn2ccnc2C)ccn1` (stereo not given), 1.85%; to `c1cnn(CC2CN(Cc3csc(C4CCCCC4)n3)CCO2)c1` (stereo not given), -6.37%. For the compound `O=C1NCCN1C1CCN(CCOc2ccccc2F)CC1`, the cytotoxicity at 10 µM was -3.63%. `Cc1cc(CN2CCCC2c2noc(C3CC3)n2)c2ccccc2n1` (stereo not given): the cytotoxicity at 10 µM was found to be 49.5%.

Consider `Cc1cnn(C2CCCN(C(=O)CCc3nccs3)C2)c1` (stereo not given), for which the cytotoxicity at 10 µM is -4.49%. In the case of `COC(=O)c1ccc(N2CCN(C(=O)c3cnn(C)c3)C(C)C2)cc1` (stereo not given) it was -11.5%; in that of `COc1cc(C(=O)Nc2nc(C)no2)ccc1C`, -8.39%; in that of `CC(=O)N1CCCN(CC(C)(O)c2cccc(C(F)(F)F)c2)CC1` (stereo not given), -10.3%. Regarding `CN(CC(=O)NC(Cc1ccsc1)c1cccnc1)Cc1cccnc1` (stereo not given), the cytotoxicity at 10 µM is -4.04%. `NC1CCc2nc(-c3cccnc3)nc(Nc3ccc(F)cc3)c2C1` (stereo not given): the cytotoxicity at 10 µM was -10.5%. Turning to `c1cnc(N2CC[C@@H](OCC3CC3)[C@@H]2Cc2cccnc2)nc1`, the cytotoxicity at 10 µM was 3.26%. To `O=C(c1cscn1)N1CCO[C@H]2[C@@H](Oc3ccccn3)CC[C@@H]21` belongs -109%.

As for `Cc1ccc(CN2CCOCC3(C2)CN(c2ccc(C)s2)C(=O)CO3)o1` (stereo not given), the cytotoxicity at 10 µM was 7.31%. To `CNC(=O)c1cc2c(nc1N(C)C)CCN(c1ncccn1)CC2` belongs -119%; to `Cc1cccc(CN2CCC3(CCCN(Cc4cnn(C)c4)C3)C2)n1` (stereo not given), -113%; to `Cc1cccc(CN2CC[C@@H]3[C@@H]2CCN3C(=O)Cc2ccsc2)n1`, -107%. To `COc1cc(N2C[C@@H]3COC[C@]3(COCc3cccc(C)n3)C2)ncn1` belongs 12.4%; to `CN(C)C(=O)CO[C@@H]1CC[C@H]2[C@H]1OCCN2c1ncc(F)cn1`, 5.44%.

`O=C(Cc1ccncc1)N1C[C@H]2CC[C@@H](C1)N(Cc1ccccc1)C2=O`: the cytotoxicity at 10 µM worked out at 5.79%. As to `CC1(C)CC(n2cc3nc(N4CCCC4)[nH]cc-3c2=O)CC(C)(C)N1`, the cytotoxicity at 10 µM is 9.46%.
